5 compounds from ChEMBL document CHEMBL3244412, “Benzopyrones. 14. Synthesis and antiallergic properties of some N-tetrazolylcarboxamides and related compounds” (1978) can be followed below.

Experiment [1] in a line: Antianaphylactic activity in rat mast cells assessed as inhibition of DNP-ovalbumin-induced histamine release after 15 mins by superfusion assay. In kind it is functional. The conditions noted are these: Mast cell, 0.25 h, read-out: ED50 (the source's name). In a few lines: (§1)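 Peritoneal and pleural cells from male albino rats were washed, sensitized with 1:10 rat reaginic anti-DNP-ovalbumin serum for 2 h at 37 °C, and resuspended at 1.2-1.7 × 10⁵ mast cells/mL. Compound and DNP-ovalbumin were added together and incubated for 15 min at 37 °C. Supernatant (free) and lysed-cell (residual) histamine were assayed by guinea pig ileum superfusion bioassay. Inhibition of net histamine release was used to derive EC50 from dose ranging against the reference compound.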

The subject of experiment [2] is Rattus norvegicus. Nature of the experiment: Antiallergic activity in rat assessed as inhibition of DNP-ovalbumin-induced passive cutaneous anaphylaxis at 5 mg/kg, iv after 30 mins relative to control. In kind it is functional. The conditions noted are these: 0.5 h. Summed up:
(§2)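 Female albino rats (groups of four) were shaved and sensitized by dorsal intradermal injection of 0.1 mL diluted rat reaginic anti-DNP-ovalbumin serum, raised with Bordetella pertussis adjuvant. After 48 h they were challenged iv with 2 mg DNP-ovalbumin in 0.5 mL 1% Evans blue/saline, with the compound given iv in aqueous solution at the same time. After 30 min, skin weals were scored visually on a 5-point scale; % inhibition was taken versus vehicle controls.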

Experiment [3] can be described thus: Antianaphylactic activity in rat mast cells assessed as inhibition of DNP-ovalbumin-induced histamine release after 15 mins by superfusion assay relative to 4-oxo-N-(5-tetrazolyl)-4H-l-benzopyran-2-carboxamide. Format: functional, Mast cell. In a few lines: as §1
For experiment [4], the species on record is Homo sapiens. Nature of the experiment: Antianaphylactic activity in human lung fragments assessed as inhibition of sheep anti-human IgE-induced histamine release at 0.18 ug/ml treated 10 mins prior to sheep anti-human IgE-challenge measured after 15 mins by superfusion assay relative to control. Format: functional. Summed up: (§3)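 Human lung fragments in Tyrode's solution were incubated with the compound for 10 min, then challenged with sheep anti-human IgE and centrifuged for 15 min after challenge. Free and residual histamine were measured by superfusion bioassay on atropine-treated guinea pig ileum. % release and % inhibition were calculated from net release. Values are means of three experiments, each in duplicate.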

The species entered for experiment [5] is Homo sapiens. Nature of the experiment: Antianaphylactic activity in human lung fragments assessed as inhibition of sheep anti-human IgE-induced histamine release treated 10 mins prior to sheep anti-human IgE-challenge measured after 15 mins by superfusion assay. In kind it is functional. Summed up:
as §3

Experiment [6] deals with Rattus norvegicus. The experiment can be described thus: Antiallergic activity in rat assessed as inhibition of DNP-ovalbumin-induced passive cutaneous anaphylaxis at 1 mg/kg, iv after 30 mins relative to control. In kind it is functional. The conditions noted are these: Rattus norvegicus, iv, 0.5 h. In a few lines:
as §2

Experiment [7] is filed under the species Homo sapiens. The experiment can be described thus: Antianaphylactic activity in human lung fragments assessed as inhibition of sheep anti-human IgE-induced histamine release at 1.8 ug/ml treated 10 mins prior to sheep anti-human IgE-challenge measured after 15 mins by superfusion assay relative to control. Format: functional. Summed up:
as §3

Experiment [8] deals with Rattus norvegicus. The experiment can be described thus: Antiallergic activity in po dosed rat assessed as inhibition of DNP-ovalbumin-induced passive cutaneous anaphylaxis administered 10 mins prior to DNP-ovalbumin-challenge. Format: functional. In a few lines:
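This rat passive cutaneous anaphylaxis model used reaginic anti-DNP-ovalbumin serum given intradermally, iv DNP-ovalbumin with Evans blue 48 h later, and weal scoring. Rats were starved overnight and dosed orally with the compound in aqueous solution 10 min before iv antigen challenge. ED50 was calculated with 95% confidence limits, assuming a log-linear dose response.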

For experiment [9], the species on record is Homo sapiens. Nature of the experiment: Antianaphylactic activity in human lung fragments assessed as inhibition of sheep anti-human IgE-induced histamine release at 180 ug/ml treated 10 mins prior to sheep anti-human IgE-challenge measured after 15 mins by superfusion assay relative to control. In kind it is functional. Summed up: as §3
Experiment [10] deals with Rattus norvegicus. The experiment can be described thus: Antiallergic activity in iv dosed rat assessed as inhibition of DNP-ovalbumin-induced passive cutaneous anaphylaxis after 30 mins. The settings on record: 0.5 h. In kind it is functional. In a few lines:
as §2

The species entered for experiment [11] is Homo sapiens. Nature of the experiment: Antianaphylactic activity in human lung fragments assessed as inhibition of sheep anti-human IgE-induced histamine release at 18 ug/ml treated 10 mins prior to sheep anti-human IgE-challenge measured after 15 mins by superfusion assay relative to control. In kind it is functional. In a few lines: as §3

The structures appear in SMILES notation. In brackets after ≈: the same amount, converted by molar mass.

For `O=C(Cc1nnn[nH]1)Nc1coc2ccccc2c1=O`, the EC50 in experiment [1] is greater than 18 µg/mL. In addition, the inhibition in vivo (in general, the share of the control response that was lost under treatment) at 5 mg/kg in the experiment with Rattus norvegicus [2] is 0%. Further, the “fold change (potency relative to reference compound)” value in [3] is less than 0.005.
The matching figures for `O=c1c(-n2nn[nH]c2=O)coc2ccccc12`: 5 µg/mL (≈ 21.7 µM), 75% and 0.01.
As for `O=C(Nc1nnn[nH]1)c1cc(=O)c2ccccc2o1`, the inhibition (as a rule, the share of the control response that was lost under treatment) in the experiment filed under Homo sapiens [4] is 5%; in the experiment filed under Homo sapiens [5], “Dose-dependent effect”; in the experiment filed under Homo sapiens [7], 46.4%; in the experiment listed under Homo sapiens [9] it was 61.6%; in the experiment filed under Homo sapiens [11], 43.3%. Further, the EC50 in experiment [1] is 0.08 µg/mL (≈ 0.311 µM). The “fold change (potency relative to reference compound)” value in [3] turned out to be 1. The inhibition in vivo at 1 mg/kg with Rattus norvegicus [6] came to 100%. The ED50 – broadly, the dose that gives a 50% effect, or the effect in half of the subjects – in the experiment on Rattus norvegicus [8] was found to be 21 mg/kg; with Rattus norvegicus [10], 0.037 mg/kg.
Consider `O=C(O)c1coc2ccccc2c1=O`, for which, in experiment [1], the EC50 is greater than 18 µg/mL. For the same compound, in experiment [3], the “fold change (potency relative to reference compound)” value is less than 0.005. In addition, the inhibition in vivo at 1 mg/kg with Rattus norvegicus [6] was determined as 20%.
The matching figures for `O=C(Nc1nnn[nH]1)c1ccc2oc(-c3nnn[nH]3)cc(=O)c2c1`: 0.055 µg/mL (≈ 0.169 µM), 1 and 70%.
